{"data": "Measured values from different studies", "CYP2C19": "Cytochrome P450 2C19 (CYP2C19, Homo sapiens, UniProt P33261)", "note": "Compare with care: the assays were run in different laboratories."}
{"SMILES": "C[C@H](NC(=O)/C=C/c1ccccc1)C(=O)N[C@H](C=O)C[C@@H]1CCCNC1=O", "tested on": "A549", "assay": "cell growth or viability, MTT", "conditions": "24 h", "measurement": "CC50", "value": "> 100 µM"}
{"SMILES": "CN1CCCCC1Cn1cc(C(=O)c2cc([N+](=O)[O-])ccc2I)c2ccccc21 (racemic)", "system": "mouse, plasma", "conditions": "intravenous, 25 mg/kg", "measurement": "C0", "value": "6 µg/mL"}
{"SMILES": "O=S(=O)([O-])c1cccc(P(c2ccccc2)c2ccccc2)c1.[Na+]", "tested on": "NIH3T3", "assay": "cell growth or viability, resazurin", "conditions": "18 h", "measurement": "CC50", "value": "189 µg/mL"}
{"SMILES": "CC(C)C[C@H](NC(=O)[C@@H](NC(=O)c1ccoc1)C(C)C)C(=O)N[C@H](C=O)C[C@@H]1CCCNC1=O", "tested on": "A549", "assay": "cell growth or viability, MTT", "conditions": "24 h", "measurement": "CC50", "value": "> 100 µM"}
{"SMILES": "CCOC(=O)[C@@](C)(O)[C@@H]1C[C@@H](CO[Si](c2ccccc2)(c2ccccc2)C(C)(C)C)O[C@H]1n1cc(F)c(=O)[nH]c1=O", "tested on": "A549", "assay": "cell growth or viability, MTT", "conditions": "42 h", "measurement": "CC50", "value": "236 µM"}
{"SMILES": "COC(=O)C1CCN(C(=O)c2ccc(N(C)Cc3cnc4nc(N)nc(N)c4n3)cc2)CC1", "tested on": "CYP2C19", "assay": "enzyme activity, inhibitor, luciferase", "conditions": "10 µM", "measurement": "inhibition", "value": "-29.4%"}
{"SMILES": "CC(C)C[C@H](NC(=O)[C@@H](NC(=O)/C=C/c1ccccc1F)C(C)C)C(=O)N[C@H](C=O)C[C@@H]1CCCNC1=O", "tested on": "A549", "assay": "cell growth or viability, MTT", "conditions": "24 h", "measurement": "CC50", "value": "> 100 µM"}
{"SMILES": "Cl.Cl.O=C(CCN1CCCCC1)c1ccc(-c2ccc(C(=O)CCN3CCCCC3)cc2)cc1", "system": "Sprague-Dawley rat, plasma", "conditions": "oral, 50 mg/kg", "measurement": "Tmax", "value": "0.65 h"}
{"SMILES": "COC(=O)C(NC(=O)c1cn(CCCCCF)c2ccccc12)C(C)(C)C (stereo not drawn)", "system": "male Sprague-Dawley rat, plasma", "conditions": "subcutaneous, 200 µg/kg", "measurement": "Tmax", "value": "2.83 h"}
{"SMILES": "CC(C)C[C@H](NC(=O)[C@@H](NC(=O)c1ccc(Cl)cc1)C(C)C)C(=O)N[C@H](C=O)C[C@@H]1CCCNC1=O", "tested on": "A549", "assay": "cell growth or viability, MTT", "conditions": "24 h", "measurement": "CC50", "value": "> 100 µM"}
{"SMILES": "CC(C)(C)NC(=O)N[C@H](C(=O)N1C[C@H]2[C@@H]([C@H]1C(=O)NC(CC1CCC1)C(=O)C(N)=O)C2(C)C)C(C)(C)C (stereo partly drawn)", "tested on": "A549", "assay": "cell growth or viability, neutral red", "conditions": "48 h", "measurement": "CC50", "value": "> 100 µM"}
{"SMILES": "Cc1ncc2n1-c1ccc(Cl)cc1C(c1ccccc1F)=NC2", "assay": "metabolic stability", "system": "beagle dog, hepatocytes", "conditions": "1 µM, 4 h", "measurement": "compound remaining", "value": "3%"}
{"SMILES": "O=C[C@H](C[C@@H]1CCNC1=O)NC(=O)[C@H](CC1CCCCC1)NC(=O)c1cc2ccccc2[nH]1", "system": "dog, plasma", "conditions": "intravenous, 4 mg/kg", "measurement": "Cmax", "value": "9770 µg/mL"}
{"SMILES": "COc1cc2c(c(OC)c1OC)-c1ccc(OC)c(=O)cc1[C@@H](NC(C)=O)CC2", "tested on": "HFF-1", "assay": "cell growth or viability, resazurin", "conditions": "72 h", "measurement": "CC50", "value": "0.024 µM"}
{"SMILES": "CCC[C@@](N)(CO)CCc1ccc(OCCCCCC(C)C)cc1", "system": "dog, plasma", "conditions": "oral, 2.5 mg/kg", "measurement": "Cmax", "value": "69.2 nM"}
{"SMILES": "COC(=O)C1CCN(C(=O)c2ccc(NCc3cnc4nc(N)nc(N)c4n3)cc2)CC1", "tested on": "CYP2C19", "assay": "enzyme activity, inhibitor, luciferase", "conditions": "10 µM", "measurement": "inhibition", "value": "-23.4%"}
{"SMILES": "N=c1c2c(-c3ccccc3)c(-c3ccccc3)n(Cc3ccccc3)c2ncn1[C@H]1CC[C@H](O)CC1", "system": "male beagle dog, plasma", "conditions": "intravenous, 0.5 mg/kg, single dose", "measurement": "clearance", "value": "1.2 mL/min/kg"}
{"SMILES": "CC(C)C[C@H](NC(=O)[C@H](CC1CCCCC1)NC(=O)/C=C/c1ccccc1)C(=O)N[C@H](C=O)C[C@@H]1CCCNC1=O", "tested on": "A549", "assay": "cell growth or viability, MTT", "conditions": "24 h", "measurement": "CC50", "value": "> 100 µM"}
